Measured values reported in the EternaBench riboswitch data.

System: MS2 coat protein
Test: apparent Kd, MS2 coat protein; higher = weaker binding; RNA-MaP array; FMN 200 µM where present
Procedure, shortened: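 Green signal was scaled to red-channel RNA signal and control-cluster median Fmax, and the apparent Kd was taken as the median of filtered per-cluster binding-curve fits. The binding series used SNAP-549-labelled MS2 coat protein from 0.7 or 1.5 nM, doubling to 3 µM, on designs transcribed by stalled E. coli RNA polymerase on Illumina sequencing-chip clusters. Each series ran without and then with constant ligand in 100 mM Tris-HCl pH 7.5, 80 mM KCl, 4 mM MgCl2, BSA, DTT, yeast tRNA and Tween-20.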

[1] = designed as: ON switch for flavin mononucleotide, no ligand
[2] = ligand present: flavin mononucleotide, designed as: ON switch for flavin mononucleotide
[3] = designed as: OFF switch for flavin mononucleotide, no ligand
[4] = ligand present: flavin mononucleotide, designed as: OFF switch for flavin mononucleotide

Sequence	apparent Kd [1] [nM]	apparent Kd [2] [nM]	apparent Kd [3] [nM]	apparent Kd [4] [nM]
GCACGAGACUAAGGAUAUGGAGUAUCUACAUUAAACAUGAGGAUCACCCAUGUAGGGAGUAUGAUUCAGAAGGUAGAGACGUGC	157	37.3		
GCACGGUAAGUGAGGAUAUACCUCUGGAUACAGAGGUAGAAGGCACAUGAGGAUCACCCAUGUCUAAGCCGUGC			17.1	24.1
GCACGGUAUGUAGGAUAUGCAUAGCAUUGCUAUGCAGAAGGACAUGAGGAUCACCCAUGUAUGUAUUCCAUACUAAUCCCGUGA			5.72	5.98
GCACUGGAUGUAGGAUAUCAGGACGAUAAGUCCUGAGAAGGACAUGAGGAUCACCCAUGUGAUAAUUCCAGUGCAAAUAAUAUA			14.3	31
GCACUUAGAGAUUUACCGUUACUAACAUGAGGAUCACCCAUGUAGGAUAUGCUAAUAGUAUUGAAGCAGAAGGACACUAAGUGC			5	5.18
GCAGCACUCUUUAACAUGAGGAUCACCCAUGUCAAAAGACAUGAGGAUAUGCAUCUGAAGAAGAUGCAGAAGGCAUUGUGCUGC	32.3	6.94		
GCAGCAUAGUUUACUAGCUGUUACAUGAGGAUCACCCAUGUUCAGGAUAUGGUCUGGAUUACAGGCCAGAAGGGAACAAGCUGC			14.8	12
GCAGGCUUCGAGAAGGACAUGAGGAUCACCCAUGUGCGUGUGAAGCAGCCGUGAGGCUGCAUCAUGUAGGAUAUCGGAGUCUGG			72.2	525
GCAGGGUAUGAGAAGGCAUAAUUUAUCUAACCACAUGAUUACAUGAGGAUCACCCAUGUUUCCAAUGAGGAUAUCAUACCGUGC			8.05	7.54
GCAGGUUAAGUCAGGAUAUACCUAUGGAUACAUAGGUAGAAGGGACAUGAGGAUCACCCAUGUGACUCACCUGC			27.9	57.6
GCAGGUUUACGAGGAUAUGGGUGGUACGGACAUGAGGAUCACCCAUGUCUCCCAGAAGGCGUAGCCCAACAAAGAGAACAGGAG	160	22.5		
GCAUACAUUCGAGGAUAUCGGUGAACAAAUUAACGAGAAGGCGAUAUAAUUUUUAAUCUUAUAAACAUGAGGAUCACCCAUGUA	21.8	19.5		
GCAUACUAAGGAUAUACAUGAGGAUCACCCAUGUUGCCAAAUGGCAGCAUCACCUGGAGUAGAAGGUAGAUGUA			35	33.3
GCAUAUCAGGGAGGAUAUGACAUGAGGAUCACCCAUGUAAUUAUGGCUCUGUCAGAAGGCCCAUCGUCACUAUAGCGACGAGAA			587	16.9
GCAUCACAUGAGGAUCACCCAUGUCUUCGGAGUCGAGGAUAUGGUCACUGUAAACAGUGGCCAGAAGGCGAGAUGC	48.1	31.6		
GCAUGACAAAGUCAUGCAUAACGAACAUGAGGAUCACCCAUGUAGGAUAUGCUACUCAAAGAGUAGCAGAAGGACAUGUGCCUU			34.2	263
GCAUGCAAGUAGAAGGACGGAUAUUUUGAUACCGUAGGAUAUGCAGAAUCAUAUCCACAUGAUAACAUGAGGAUCACCCAUGUA			15	13.7
GCAUGCGUUCGAGGAUAUCGGUGAGAAACGGAACGAGAAGGCGAUCGAAUGUCACAUAUUAUGUACAUGAGGAUCACCCAUGUA	126	37.8		
GCCACACAUGAGGAUCACCCAUGUGAGGAUAUCAUGCUUCGUAGUAAACUACGAAGUGUGAGAAGGCACAUGGC			33.4	155
GCCAGGAUGUGAGGAUAUGCUGAGGAUAACUCAGCAGAAGGCACAUGAGGAUCACCCAUGUAAACUUAUCAUAAAUACCCUGGC			14.3	21.2
GCCAUCACAUGAGGAUAUGCUCGGGUUUCCCGAGCAGAAGGCAUGUCAUAAGACAUGAGGAUCACCCAUGUAGUUAAGAUGGCA	399	14.5		
GCCAUCACGUGAGGAUAUGCUCCCGUUUCGGGAGCAGAAGGCAUGUCAUCAGACAUGAGGAUCACCCAUGUAGUUAAGAUGGCA	43.6	13.1		
GCCAUCGCAUGAGGAUAUCCUCAGCUUUGCUGAGGAGAAGGCAUGUCAAUAGACAUGAGGAUCACCCAUGUAGUUAAGAUGGCA	692	81.3		
GCCAUCGCAUGAGGAUAUGCUCCCGUUUCGGGAGCAGAAGGCAUGUCAUAAGACAUGAGGAUCACCCAUGUAGAUAAGGUGGCA	337	12.7		
GCCAUCUCAUGAGGAUAUGCUCCCGUGUCGGGAGCAGAAGGCAUGUCAUAAGACAUGAGGAUCACCCAUGUAGUUAAGAUGGCA	263	11.1		
GCCCGGGCAGGAUAUGCAGGCCCGGGAAACCGGGCCAUGGGACAUGAGGAUCACCCAUGUAGAAGGGCCCGGGC			17.1	17.3
GCCCUCCCUGAGGAUAUUAUCUGGUUCGAUUGAUAAGAAGGCAGUACAUGAGGAUCACCCAUGUGGUUCGUUUG			108	285
GCCCUUUCUGAGGAUAUUAUCUGGUUCGAUUGAUAAGAAGGCAGUACAUGAGGAUCACCCAUGUGGUUCGUUUG			99.6	242

Sequence	apparent Kd [1] [nM]	apparent Kd [2] [nM]	apparent Kd [3] [nM]	apparent Kd [4] [nM]
GCCGAACAUGAGGAUCACCCAUGUCCGGGUAGUCAAGGAUAUGGGUAGGCAAUGCCGUGGCCAGAAGGUGGCUAUC	97.6	30.9		
GCCGAAGGAGGAUAUACACCCGGUGGCAAAACGCCGGCUCGACAUGAGGAUCACCCAUGUAGAAGGCCUGUGGU			16.4	18
GCCGGAUUUGUGAGGAUAUACCUAUGGAUACAUAGGUAGAAGGCACAUGAGGAUCACCCAUGUUCCUCUCCGGC			49	582
GCCUCAUAGUAGAAGGGACUUAUACAGUAAUGUUUUUAGUGUAAAUAACAUGAGGAUCACCCAUGUCAGGAUAUACUAAGAGGC			9.24	12.1
GCCUGACAUGAGGAUCACCCAUGUGAGGAUAUUUGGAUUGAGGAGUAGCACAUAGUCCAAAGAAGGUAUGUGGG			24.7	60.7
GCCUUACCGGUCAGGAUAUACACCCGUCACUCCUUGUAGAAGGGACAUGAGGAUCACCCAUGUACAUUACAUUC			27.2	26.8
GCCUUAUCGGUCAGGAUAUACACUUGUUAGUUGUUGUAGAAGGGACAUGAGGAUCACCCAUGUACAUUACAUUG			23.2	58.5
GCCUUAUCUGUCAGGAUAUACAAUAAAAUAUUUUUGUAGAAGGGACAUGAGGAUCACCCAUGUACAUUACAUUG			42	262
GCGAAUAUGGGUUAGGAUAUGCGCGCAUGUACAUGAGGAUCACCCAUGUUUACGGGCGCCUUUGAGCAGAAGGAGCUAAUCAACGC	36.5	27.6		
GCGAAUCAGUGAGGAUAUACAUAAAUUAUAACAGUAGAAGGCACAUACCUCAAGACAUGAGGAUCACCCAUGUGACAUAUCGCU			258	488
GCGAUUGCGUAGAAGGUACUAUAUAAUACACUGUAAGGAUAUACAUACAUGAGGAUCACCCAUGUAAAUGGAAUUUGCAAUCGC	6.93	6.41		
GCGCGCGUUGUGAGGAUAUUGUGUGUGAAAGCGCGCGAGAAGGCACAUGAGGAUCACCCAUGUAAGGUGUGUGU			455	392
GCGCUGCGUCAGAAGGGCCGAAAAGAGAAGAUGGCAGGAUAUGACAUGAGGAUCACCCAUGUACACGUCGCCAUGGGUGUUGGU			184	36.4
GCGCUUAAACAGAAGGCCAAAUACAUGAGGAUCACCCAUGUCGAAUCAUGGAGGAUAUGUUAUUAAUUACACGCAGAUGAGCGC	124	10.7		
GCGGAACAUGAGGAUCACCCAUGUAUCCGAAAUAUGGACUCACAGGAUAUCCCGAGUUGCCAGUCGGAGAAGGGUGACUCCAGC	12.3	8.09		
GCGGCUAGUGCAGGAUAUCGGCGCGUGUAGCGCCGAGAAGGGCACAUGAGGAUCACCCAUGUGAUCAAUCACUGCUAAGGCCGC			4.83	4.91
GCGUAAUAGGUGUAGCUAGUCGUACAAGAAGGGUGGAGAACAUGAGGAUCACCCAUGUGGUCUAUACAGGAUAUUGUUAUACGC	176	30.5		
GCGUAUAUAUGAUUUAUUUAACAGUCAGAAGGUGAGAAGACGACAUGAGGAUCACCCAUGUUAUUCAAGGAUAUGAUAAUGCGC	24.9	11.4		
GCGUAUUAGGUGUAGCUAGACAUUCAAGAAGGGUGAAGAACAUGAGGAUCACCCAUGUAGUUUUUACAGGAUAUUGAUUUACGC	269	14.9		
GCGUCAGAAUUAAUUGUGACAGGCAGAAGGCCAUAUUUCAUGUCAGACAUGAGGAUCACCCAUGUGGAGGAUAUGCAGUUACAC			43.4	98.7
GCGUCAGAAUUAAUUGUGACAUACAGAAGGCAAAAGUUAUGUUCAGACAUGAGGAUCACCCAUGUUGAGGAUAUGUAGAGAAUC			8.27	7.1
GCGUCAGAAUUAAUUGUGACAUACAGAAGGCAAAAUUAAGGAUAAGACAUGAGGAUCACCCAUGUUGAGGAUAUGUAGUGACGC			8.7	7.57
GCGUGGAAUACAGGAUAUGUUGUACAAUAAUCUUUGAGGCAUUGAGAUAAAACAGAAGGGUAAACAUGAGGAUCACCCAUGUAA			24.7	19.6
GCGUUCUUGUAGAAGGUACAUGAAAUCUAUUUUUAACACAUGAAACAUGAGGAUCACCCAUGUUGUAAGGAUAUACAUGAACGC	7.26	6.09		
GCUACGUCAGGAUAUCUGAUGUCUAACUUCGGUUAGACAUCAGAGAAGGGACAUGAGGAUCACCCAUGUAGCAG			114	112
GCUAGAAGCGUGAAAUAUCACAUGAGGAUCACCCAUGUGACACAGGAUAUAACAAUAUCAGAAGGUUAGAAGGGUGAACACGCC	119	32.9		
GCUAGACGUCGAGGAUAUGGGUGUGCGAGUCUUGGCACUGGACAUGAGGAUCACCCAUGUCGCUUCCAGAAGGCGACGUCCCUA	38.6	6.39		
